Data as given in the EternaBench riboswitch data.

Tested on: MS2 coat protein
Experiment: apparent Kd, MS2 coat protein; higher = weaker binding; RNA-MaP array; FMN 200 µM where present
In short: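 Stalled E. coli RNA polymerase produced the designs on Illumina sequencing-chip clusters. SNAP-549-labelled MS2 coat protein was added from 0.7 or 1.5 nM, doubling to 3 µM, without and then with constant ligand, in 100 mM Tris-HCl pH 7.5, 80 mM KCl, 4 mM MgCl2, BSA, DTT, yeast tRNA and Tween-20. The apparent Kd is the median of filtered per-cluster fits of green signal normalised to red-channel RNA signal and control-cluster median Fmax.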

[1] = designed as: OFF switch for flavin mononucleotide, no ligand
[2] = ligand present: flavin mononucleotide, designed as: OFF switch for flavin mononucleotide
[3] = designed as: ON switch for flavin mononucleotide, no ligand
[4] = ligand present: flavin mononucleotide, designed as: ON switch for flavin mononucleotide

Sequence | apparent Kd [1] [µM] | apparent Kd [2] [µM] | apparent Kd [3] [µM] | apparent Kd [4] [µM]
GUCCUACAUGAGGAUCACCCAUGUGAGGAUAUGUGGUUAGCUGCUAGGUAGUUAGUAUGCAGAAGGUACGUGAU | 0.0404 | 0.0419 | – | –
CGCAAGUAUACAUGAGGAUCACCCAUGUCAGAAAGGGUAAUCAGAAGGUACUAUUAGAGAUAGAGUAAGGAUAUGAAAUUUGUG | – | – | 0.399 | 0.11
UGUGUUAUCGGAGGAUAUCGAUAUCAAACAUGAGGAUCACCCAUGUUGAGGAUCACACAUGUCCACGAGAAGGCCGACGUAGUG | – | – | 0.00712 | 0.00723
GGAUAGGACAGAGGAUAUACGUGCUAGAGAUACUAGCAGAAUUUCCUCACAUGAGGAUCACCCAUGUAGAAGGCUGUCCUAUCG | 0.0122 | 0.216 | – | –
ACAUGAGGAUCACCCAUGUGAACAUAGGAUAUUGGUGAUCAGGCGUGUUAUACAGGAUAUGUCUGCGAGAAGGGUGCACGUUGC | – | – | 0.676 | 0.231
GGUGAGUGAGGAUAUCCAGGUCCUGACAUGAGGAUCACCCAUGUAUACGUCACGUGCGGAGGAGAAGGCACAAUAA | 0.0911 | 0.297 | – | –
UUUUCACAUGAGGAUCACCCAUGUGAGGAUAUGGUUUCGCUGGCCGUAGCCAGUGGAACCAGAAGGCGCGUGAU | 0.0607 | 0.0664 | – | –
UGAUCGAGAGAUCUUAGAUUCUGGUAGGAUAUAAAACAAUUGCGCUUUACAUGAGGAUCACCCAUGUAGAAGGACUAGAGUCUA | 0.00672 | 0.00596 | – | –
AGCGGAUUGUAGAAGGGUGACAUGAGGAUCACCCAUGUUCAAAUGCGAUUUUCGGUAAUUGAUCCACAGGAUAUACUGUCCGAG | – | – | 0.976 | 0.427
CGGUCGAUAUCAGGAUAUCGUUUAAUUACAUGAGGAUCACCCAUGUUGACAUGGAAUAUAACAUGCGAGAAGGGAUUACGAUCG | – | – | 0.0139 | 0.00985
CGCGUAUGAGGAUAUGCAUAAAAGGGUGCACUGAGUCUGAGACAUGAGGAUCACCCAUGUAGAAGGCGUGCGCU | 0.0129 | 0.016 | – | –
UGGUACUAGGGAGGAUAUGGGAAGAUACAUGAGGAUCACCCAUGUUUAAGAAUGCCGAGAGGCAACUAGAAGGCCCGAGUACCU | – | – | 0.456 | 0.0216
UAAAUUAACAAGAAGGCUAACAUGAGGAUCACCCAUGUUGUACAUGGAUAUAGAGGAUAUUGCUAAUAAUUUUUUAUCAUAAUU | 0.0208 | 0.0176 | – | –
CAUAUACAUGAGGAUCACCCAUGUUAGGAUAUGUUUUAACCGCGCGCAGGGUUAGUUGGCAGAAGGGAUCUGGG | 0.0314 | 0.039 | – | –
UCACGAGACUAAGGAUAUGGAGUGUCAACAUAAAACAUGAGGAUCACCCAUGUAAAGAGUACGAUUCAGAAGGUAGAGACGUGA | – | – | 0.043 | 0.0251
UUUUUAUUUGCAGGAUAUUGUAUUUUAUUACAUCAAGAAGGGCAUUACAUGAGGAUCACCCAUGUCUUCCUAUGGUUAACUAGU | 0.0123 | 0.0102 | – | –
CUUUACAUAGGAUAUAGUUGCUUUUACAUGAGGAUCACCCAUGUCUCUCCUCUCUCUCUUCUAGAAGGAUGUUUCU | 0.0563 | 0.0485 | – | –
UCACGGGAUUGAGGAUAUAUAUUAAUUUUUACAAUAGAAGGCAAAUUUUUAGUUUUUUCACUUUACAUGAGGAUCACCCAUGUU | 0.0275 | 0.0255 | – | –
UUACAUACAAAGGUACAUGAGGAUCACCCAUGUUUGUUGGGAAGAAGGGUAACAGUACUACAUAUAUAGGAUAUUUCACAAAUA | – | – | 0.122 | 0.0866
UUAGGAUCAGGAUAUGAUGUUUUAAACAUGAGGAUCACCCAUGUAGAUCCUGAAUCAACAUCAGAAGGGAUAAUUU | 0.0566 | 0.184 | – | –
UACAGCUCGACAGGAUAUACAUCACUGCUUCGGCAGUGUAUCUUAAUAACAUGAGGAUCACCCAUGUAGAAGGGUCGAGCUGUA | 0.0181 | 0.0328 | – | –
GGUUGGCGAGGAUAUACAUGAGGAUCACCCAUGUGGUCCUGUGGCUGAUCUUGCCUUUGUAGAAGGCGCGGAUC | 0.0497 | 0.0536 | – | –
AAGCGAAAGCUAAAAUAUCUAUCAGAGGAUAUUUAUGAUACAUGAGGAUCACCCAUGUAGCGCUGGGAGAAGGCUGAUAGAUAA | – | – | 0.00644 | 0.00498
GUAACAUGAGGAUCACCCAUGUCGUGCUAGAUGAGUUCUGGUGAGGAUAUACAUGGUAAAUAACUGUAGAAGGCGCUGGGUACA | – | – | 0.132 | 0.105
GAUUAACAUGAGGAUCACCCAUGUCGUUAUAUGGGAGGAUAUACGUGGACCGUAGUCCGCGUAGAAGGCCUAAUUG | – | – | 0.311 | 0.0603
GAGCUAUGAGGAUAUGCAUAGAUACGGAUUCGUGUAGUACUACAUGAGGAUCACCCAUGUAGAAGGCGUGGCAG | 0.0143 | 0.0159 | – | –
GGAUGACAAAGUCAUCCAAAUCGAACAUGAGGAUCACCCAUGUAGGAUAUGCUACUCAAAGAGUAGCAGAAGGACAUGUGCUUU | 0.0371 | 0.196 | – | –
GGAUGACAAAGUCAUCCAAAUCGAACAUGAGGAUCACCCAUGUAGGAUAUGCUACUGAAACAGUAGCAGAAGGACAUGUGCUUU | 0.0353 | 0.187 | – | –

Sequence | apparent Kd [1] [µM] | apparent Kd [2] [µM] | apparent Kd [3] [µM] | apparent Kd [4] [µM]
CGCAAGUAUACAUGAGGAUCACCCAUGUCAGAAAGGGUAAUCAGAAGGUACAAUUAGAGAUAGAGUAAGGAUAUGAAAUUUGCG | – | – | 0.75 | 0.274
GUAAAUCAUGUAGGAUAUGCAUGGCGAAGCUACGCAGAAGGACAUGAGGAUCACCCAUGUCUGUCCGUCUGCGUACAGACGGAC | 0.0256 | 0.17 | – | –
UGUCGGAGCAGAGGAUAUUACAUGAGGAUCACCCAUGUAUGAACCAAUAGCUGGAUACAGCAAUGUAAGAAGGCUGCUCCGACA | 0.00916 | 0.0892 | – | –
AUACUCAUGUAAGGAUAUGCAGCCGUUUCGGCUGCAGAAGGUACUAUAAUACAUGAGGAUCACCCAUGUCUCUCGCCUUGCGAG | – | – | 0.71 | 0.0897
GUUAGUUAAGGAUAUACAGGGAGCUGCGGCGUCUCGCCGCAACAUGAGGAUCACCCAUGUAGAAGGUAGCCGUU | 0.0764 | 0.121 | – | –
UGAUAGGACAGAGGAUAUACCGAUAGGAGAUACUAUCGACUAUUCCUCACAUGAGGAUCACCCAUGUAGAAGGCUGUCCUAUCU | 0.0155 | 0.0602 | – | –
GAGUGACAUGAGGAUCACCCAUGUGAGGAUAUCGGACGGACCUUGUUGGCUUCCGCCGCGAGAAGGCACCUCGG | 0.0439 | 0.0402 | – | –
AAUAAUAAGGAGGAUAUCGUAUCGGAAACGAUACGAGAAGGUCUAACAUGAGGAUCACCCAUGUUCCUCAAUAA | 0.0408 | 0.0546 | – | –
UUGUUAGGGAGAGGAUAUUGACAUGAGGAUCACCCAUGUAUUUGGGAGUGUUUACUGAAUUCUUACGAGAAGGCUUACGAAAUC | 0.264 | 0.186 | – | –
GCGCCAUUGCAAGGAUAUCCUACAGAGGGUGCAGGAGAAGGUGCAUUGGUGAGACUAUAGGACAUGAGGAUCACCCAUGUACCU | – | – | 0.0148 | 0.0179
CGACAUACGAUGGACGGAAACGUACAUGAGGAUCACCCAUGUAGAAGGCGAUCCGCAACGCGGAUUGAGGAUAUAUACCACACA | 0.0192 | 0.0178 | – | –
UUAAUCUAUACAGGAUAUCCAUACGCUGCAUACGGAGAAGGGUAACAAUCAUGAGGACAUGAGGAUCACCCAUGUUUUGAGCAU | – | – | 0.0428 | 0.0263
UACAAUCUAUCUGAGGAUAUCAUGAUUAUAACAUGAGGAUCACCCAUGUGCAGGAAAACUGCAUAUGAGAAGGCAGAUAGAUUGU | – | – | 0.611 | 0.098
CCUCGACGGUAGGAUAUCGUCAAACUAUUGUGAUGAGAAGGACUGACAUGAGGAUCACCCAUGUUAACGUGAUG | 0.018 | 0.0262 | – | –
ACUAGAUGAGGAUAUGCACAUUUUAGUGUUCCUCUAGAUUAACAUGAGGAUCACCCAUGUAGAAGGCGUCAAUU | 0.0457 | 0.0648 | – | –
UUAGCAUACCGAGGAUAUUCAUAUAAUAAAUAAACAUGAGGAUCACCCAUGUGGCGAAAGCCUAGGGAGAAGGCGGAAUGCUUU | – | – | 0.177 | 0.0281
AUGGUACAUGAGGAUCACCCAUGUUAGGAUAUCGCGUGUUCUAAAACUAAGAGAUACACGAGAAGGGACGACAU | 0.0902 | 0.0677 | – | –
GUUAAGGUAGGAUAUACGAUAAUAUAGGGUAGAUAUAUAACACAUGAGGAUCACCCAUGUAGAAGGACCAAUUG | 0.0302 | 0.0857 | – | –
UCGUACAUUCGAGGAUAUCGGUGAUUAAUAAUACGAGAAGGCGAUUUUAGGCAUAAAGCCUUAGACAUGAGGAUCACCCAUGUA | – | – | 0.0897 | 0.0537
UCAGGCUUCGAGAAGGACAUGAGGAUCACCCAUGUUAGUGUGAAGCAGCCGUGAGGCUGCAUCAUGUAGGAUAUCGGAGUCUGC | 0.0255 | 0.189 | – | –
AAAUAGCAUGAGGAUAUUGGACUGGAUUCAGUACGAGAAGGCAUGACAUGAGGAUCACCCAUGUUGUGUUGGGA | 0.0197 | 0.0448 | – | –
UUGGACGUCGUAGGAUAUGUAGGAGAUUCCUACAUGAGGAUCACCCAUGUUGACAUGGAAGAAGGACAGAAGGACGAUGUCCAU | – | – | 0.328 | 0.0204
UUAGAUUAUGAAGGAUAUGGAUCUUAUUAUUAACCAGAAGGUCAACUCAACAUGAGGAUCACCCAUGUAUAAAGGGUAUUAGUU | 0.134 | 0.132 | – | –
GCCUCAUAGUAGAAGGGACUUAGGCAGUUAAGCAUCAUCUCCAUUUCACAUGAGGAUCACCCAUGUCAGGAUAUACUAAGAGGC | 0.00939 | 0.0245 | – | –
AGUUGGCGAGGAUAUACAUGAGGAUCACCCAUGUGAAAUAUAAUAGUGAGGAAGAAAAGUAGAAGGCGCUGACA | 0.0483 | 0.281 | – | –
CCAUAUAAAUAAGGAUAUUAAGUUGAUUAUCCUCAAACAUGAGGAUCACCCAUGUAUAGUCUUAUUAAGAAGGUAUAGUGUUGG | – | – | 0.608 | 0.545
UGGUCAUCAUCAGGAUAUUAACAUGGGCUACAUUAAGAAGGGAUAGUGAGAUACGAACUGAACGCACAUGAGGAUCACCCAUGU | – | – | 0.0396 | 0.0265
